Reference: ChEMBL document CHEMBL1139871, “Selective urokinase-type plasminogen activator inhibitors. 4. 1-(7-sulfonamidoisoquinolinyl)guanidines” (J Med Chem, 2007)
In brackets after ≈: the same amount, converted by molar mass.

What was measured:
[1] = target: T1, Tissue-type plasminogen activator (Homo sapiens, UniProt P00750); assay: Inhibition of human tPA
Method in brief: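 Human one-chain tPA 0.4 µg/mL (final) with 0.1 mg/mL tPA stimulator, preincubated 15 min at 37 °C with inhibitor in 75 mM Tris pH 8.1, 50 mM NaCl. Then 0.4 mM S-2288 (H-D-Ile-Pro-Arg-pNA) added, 60 min at 37 °C. A405 read after preincubation and after substrate incubation, background subtracted. IC50 from % inhibition vs concentration. Ki = IC50/(1+[S]/Km), Km 250 µM.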
Target sequence in this assay (P00750 whole entry): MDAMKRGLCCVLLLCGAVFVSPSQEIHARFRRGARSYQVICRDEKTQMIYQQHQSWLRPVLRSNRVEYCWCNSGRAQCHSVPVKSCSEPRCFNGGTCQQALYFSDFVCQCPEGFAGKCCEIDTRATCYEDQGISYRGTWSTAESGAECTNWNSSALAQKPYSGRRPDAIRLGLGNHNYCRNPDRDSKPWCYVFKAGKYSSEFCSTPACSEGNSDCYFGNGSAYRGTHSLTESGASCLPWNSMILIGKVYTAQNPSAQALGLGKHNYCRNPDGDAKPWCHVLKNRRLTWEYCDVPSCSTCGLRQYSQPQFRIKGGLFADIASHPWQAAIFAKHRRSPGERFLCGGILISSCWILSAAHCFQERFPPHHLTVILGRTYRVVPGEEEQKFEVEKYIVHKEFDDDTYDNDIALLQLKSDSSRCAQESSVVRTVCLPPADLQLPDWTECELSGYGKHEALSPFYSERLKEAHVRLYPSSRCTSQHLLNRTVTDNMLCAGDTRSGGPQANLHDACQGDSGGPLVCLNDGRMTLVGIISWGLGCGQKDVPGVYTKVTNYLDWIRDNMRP

Plasminogen = Plasminogen (Homo sapiens, UniProt P00747); assay: Inhibition of human plasmin
Plasminogen, sequence (P00747 97-580 limits assumed): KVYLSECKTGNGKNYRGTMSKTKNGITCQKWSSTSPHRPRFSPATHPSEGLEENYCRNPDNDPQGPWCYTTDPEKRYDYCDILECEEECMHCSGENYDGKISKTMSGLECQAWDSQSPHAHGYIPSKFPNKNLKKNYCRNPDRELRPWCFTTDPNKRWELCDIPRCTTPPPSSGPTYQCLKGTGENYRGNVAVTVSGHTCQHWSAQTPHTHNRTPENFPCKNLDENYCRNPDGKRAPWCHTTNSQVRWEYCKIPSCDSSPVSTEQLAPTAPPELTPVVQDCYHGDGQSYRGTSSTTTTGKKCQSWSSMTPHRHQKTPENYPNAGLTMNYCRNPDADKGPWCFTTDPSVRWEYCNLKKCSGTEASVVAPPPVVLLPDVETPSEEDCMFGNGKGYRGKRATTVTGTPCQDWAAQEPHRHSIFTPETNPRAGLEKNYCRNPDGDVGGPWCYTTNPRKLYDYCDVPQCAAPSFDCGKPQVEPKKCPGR
Plasminogen, sequence (P00747 581-810 limits assumed): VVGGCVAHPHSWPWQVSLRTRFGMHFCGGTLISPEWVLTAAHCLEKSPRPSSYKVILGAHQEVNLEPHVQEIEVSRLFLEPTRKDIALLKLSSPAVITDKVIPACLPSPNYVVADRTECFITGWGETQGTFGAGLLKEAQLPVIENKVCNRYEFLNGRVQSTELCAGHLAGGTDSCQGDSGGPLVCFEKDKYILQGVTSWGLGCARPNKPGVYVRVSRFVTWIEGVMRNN
Method in brief: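 Human plasmin 0.7 µg/mL with 0.2 mM Chromozym-PL and varied inhibitor in Tris pH 8.1/NaCl buffer. Preincubated 15 min at 37 °C, then 30 min at 37 °C with substrate. A405 background-subtracted, % inhibition plotted for IC50.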

[2] = target: Urokinase-type plasminogen activator (Homo sapiens, UniProt P00749)
[3] = target: T1, Tissue-type plasminogen activator; assay: Inhibition of human tPA at 100 uM
Method in brief: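 Human one-chain tPA (0.4 µg/mL final) with 0.1 mg/mL tPA stimulator, preincubated with inhibitor for 15 min at 37 °C in 75 mM Tris pH 8.1, 50 mM NaCl. Then incubated with 0.4 mM S-2288 substrate for 60 min at 37 °C. Absorbance read at 405 nm, background subtracted, and percent inhibition calculated.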
Target sequence in this assay (P00750 36-562 limits assumed): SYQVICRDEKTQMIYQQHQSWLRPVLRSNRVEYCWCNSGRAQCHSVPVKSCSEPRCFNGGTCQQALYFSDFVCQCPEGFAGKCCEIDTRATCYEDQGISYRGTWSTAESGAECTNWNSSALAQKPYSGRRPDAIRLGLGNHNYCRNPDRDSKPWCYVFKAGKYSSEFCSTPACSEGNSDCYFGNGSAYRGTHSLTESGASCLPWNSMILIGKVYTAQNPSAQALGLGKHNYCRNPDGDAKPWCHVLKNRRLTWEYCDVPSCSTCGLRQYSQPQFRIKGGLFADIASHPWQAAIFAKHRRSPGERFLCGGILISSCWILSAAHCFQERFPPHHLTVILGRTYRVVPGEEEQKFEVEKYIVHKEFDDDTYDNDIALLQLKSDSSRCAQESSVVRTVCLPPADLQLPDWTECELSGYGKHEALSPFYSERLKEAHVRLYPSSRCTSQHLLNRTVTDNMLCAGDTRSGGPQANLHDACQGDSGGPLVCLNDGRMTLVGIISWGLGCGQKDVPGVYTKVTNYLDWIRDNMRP

[4] = Drug level in dermis of pig excisional wound model; assay type: ADME, tissue-based, Sus scrofa; settings: in vivo, read-out: Activity
Method in brief: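 Pig full-thickness wounds dosed topically once daily for 10 days with 1 mL of 10 mg/mL compound suspended in hydrogel (glycerol/water/F127/CMC). Animals killed on day 11. Wounds excised and dermal compound concentration determined.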

Coagulation factor IX = Coagulation factor IX (Homo sapiens, UniProt P00740); assay: Inhibition of factor 9a at 12.5 uM
Coagulation factor IX, sequence (P00740 47-191 limits assumed): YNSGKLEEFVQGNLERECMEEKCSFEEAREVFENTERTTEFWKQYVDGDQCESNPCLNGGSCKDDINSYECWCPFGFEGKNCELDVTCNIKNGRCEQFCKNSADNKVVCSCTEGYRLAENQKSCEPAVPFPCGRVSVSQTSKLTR
Coagulation factor IX, sequence (P00740 227-461 limits assumed): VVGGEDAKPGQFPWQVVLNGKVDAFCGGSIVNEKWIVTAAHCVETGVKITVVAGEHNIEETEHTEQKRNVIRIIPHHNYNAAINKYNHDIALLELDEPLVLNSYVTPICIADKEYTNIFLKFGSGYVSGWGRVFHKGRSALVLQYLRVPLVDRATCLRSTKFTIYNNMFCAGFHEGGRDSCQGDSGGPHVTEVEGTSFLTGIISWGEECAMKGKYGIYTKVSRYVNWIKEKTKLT
Method in brief: (§1)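 Human coagulation enzyme tested in a chromogenic enzyme assay. Percent inhibition was read at a single inhibitor concentration.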

[5] = target: Coagulation factor X (Homo sapiens) (UniProt P00742); assay: Inhibition of factor 10a at 10 uM; method in brief: as §1
Coagulation factor X (Homo sapiens), sequence (P00742 41-179 limits assumed): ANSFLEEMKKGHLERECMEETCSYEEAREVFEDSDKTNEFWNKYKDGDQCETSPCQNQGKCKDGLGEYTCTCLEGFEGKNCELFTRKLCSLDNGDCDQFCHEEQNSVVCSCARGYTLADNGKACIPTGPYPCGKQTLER
Coagulation factor X (Homo sapiens), sequence (P00742 235-488 limits assumed): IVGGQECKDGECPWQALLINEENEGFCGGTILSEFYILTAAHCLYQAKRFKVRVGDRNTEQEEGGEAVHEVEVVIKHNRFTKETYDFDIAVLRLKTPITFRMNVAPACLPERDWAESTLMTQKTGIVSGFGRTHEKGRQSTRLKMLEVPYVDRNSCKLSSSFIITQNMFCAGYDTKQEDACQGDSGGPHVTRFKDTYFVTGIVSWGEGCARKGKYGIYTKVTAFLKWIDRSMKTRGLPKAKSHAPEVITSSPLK

[6] = Dissociation constant, pKa of the compound; assay type: physicochemical
[7] = Lipophilicity, log D at pH7.4; assay type: physicochemical; settings: buffer, pH 7.4
[8] = Solubility in phosphate buffered saline at pH 6.5; assay type: physicochemical
Method in brief: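 Solubility measured in phosphate-buffered saline, pH 6.5.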

## NC(N)=Nc1ncc(Cl)c2ccc(S(=O)(=O)N(CC(=O)O)Cc3ccccc3)cc12
[1]
  Ki: > 100 µM
Plasminogen
  Ki: > 100 µM
[2]
  Ki: 0.035 µM

## C[C@@H](C(=O)O)N(Cc1ccccc1)S(=O)(=O)c1ccc2c(Cl)cnc(N=C(N)N)c2c1
[1]
  Ki: > 100 µM
[2]
  Ki: 0.027 µM

## NC(N)=Nc1ncc(Cl)c2ccc(S(=O)(=O)NC3(CO)CCCC3)cc12
[2]
  Ki: 0.067 µM

## NC(=O)[C@H]1CCCN1S(=O)(=O)c1ccc2c(Cl)cnc(N=C(N)N)c2c1
[2]
  Ki: 0.054 µM

## CC(C)(CNS(=O)(=O)c1ccc2c(Cl)cnc(N=C(N)N)c2c1)C(=O)O
[2]
  Ki: 0.043 µM

## NC(N)=Nc1ncc(Cl)c2ccc(S(=O)(=O)NC3(C(=O)O)CCCCC3)cc12
[1]
  Ki: > 100 µM
Plasminogen
  Ki: 39 µM
[2]
  Ki: 0.008 µM

## NC(N)=Nc1ncc(Cl)c2ccc(S(=O)(=O)NCC(=O)O)cc12
[1]
  Ki: > 30 µM
Plasminogen
  Ki: > 30 µM
[2]
  Ki: 0.048 µM

## CN(C)CCNC(=O)C1(NS(=O)(=O)c2ccc3c(Cl)cnc(N=C(N)N)c3c2)CCCC1
Plasminogen
  Ki: > 100 µM
[2]
  Ki: 0.03 µM

## CN1CCC(NS(=O)(=O)c2ccc3c(Cl)cnc(N=C(N)N)c3c2)(C(=O)O)CC1
Plasminogen
  Ki: 71 µM
[2]
  Ki: 0.011 µM

## NC(N)=Nc1ncc(Cl)c2ccc(S(=O)(=O)NC3(C(=O)O)CCCC3)cc12
[1]
  Ki: 38 µM
Plasminogen
  Ki: 14 µM
[2]
  Ki: 0.0058 µM

## C[C@@H](NS(=O)(=O)c1ccc2c(Cl)cnc(N=C(N)N)c2c1)C(=O)O
[2]
  Ki: 0.028 µM

## NC(N)=Nc1ncc(Cl)c2ccc(S(=O)(=O)N3CCC[C@@H]3C(=O)O)cc12
[1]
  Ki: > 100 µM
Plasminogen
  Ki: > 100 µM
[3]
  inhibition: < 50%
[2]
  Ki: 0.0099 µM

## NC(N)=Nc1ncc(Cl)c2ccc(S(=O)(=O)NCCC(=O)O)cc12
[1]
  Ki: > 100 µM
Plasminogen
  Ki: > 100 µM
[2]
  Ki: 0.058 µM

## NC(N)=Nc1ncc(Cl)c2ccc(S(N)(=O)=O)cc12
[1]
  Ki: > 100 µM
Plasminogen
  Ki: > 100 µM
[3]
  inhibition: < 50%

## NC(N)=Nc1ncc(Cl)c2ccc(S(=O)(=O)N3CCC[C@H]3C(=O)O)cc12
[1]
  Ki: > 100 µM
Plasminogen
  Ki: > 100 µM
[2]
  Ki: 0.111 µM

## NC(N)=Nc1ncc(Cl)c2ccc(S(=O)(=O)NC3(C(=O)NCCO)CCCC3)cc12
[1]
  Ki: 108 µM
Plasminogen
  Ki: > 100 µM
[2]
  Ki: 0.01 µM

## C[C@H](NS(=O)(=O)c1ccc2c(Cl)cnc(N=C(N)N)c2c1)C(=O)O
Plasminogen
  Ki: 15 µM
[2]
  Ki: 0.021 µM

## CN1CCN(S(=O)(=O)c2ccc3c(Cl)cnc(N=C(N)N)c3c2)CC1
[2]
  Ki: 0.55 µM

## CC(C)(NS(=O)(=O)c1ccc2c(Cl)cnc(N=C(N)N)c2c1)C(=O)O
[1]
  Ki: 40 µM
Plasminogen
  Ki: 27 µM
[4]
  concentration: 41.8 µM
Coagulation factor IX
  inhibition: 13%
[5]
  inhibition: 0%
[6]
  pKa: 3.4
[7]
  logD: 0
[8]
  solubility: 2.3 µg/mL (≈ 5.96 µM)

## NC(N)=Nc1ncc(Cl)c2ccc(S(=O)(=O)N3CCOCC3)cc12
[2]
  Ki: 0.33 µM

## CC(C)[C@H](NS(=O)(=O)c1ccc2c(Cl)cnc(N=C(N)N)c2c1)C(=O)O
[1]
  Ki: > 100 µM
Plasminogen
  Ki: 45 µM
[2]
  Ki: 0.066 µM
